Legend:
Escherichia coli [1] = experiment: Synergistic antibacterial activity against Escherichia coli ATCC 25922 assessed as fractional inhibitory concentration index in presence of minocycline incubated for 18 hrs by broth dilution method; assay type: functional
Outline: (§1)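 Checkerboard titration of the adjuvant against the antibiotic, run under the CLSI microdilution conditions (MHB, 5 × 10^5 CFU/mL, 18 h, 37 °C). Each agent's FIC is its MIC in combination divided by its MIC alone; FICI is the sum of the two FICs. FICI ≤0.5 was read as synergy, >0.5–4.0 as no interaction, and >4.0 as antagonism.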

Klebsiella pneumoniae [2] = experiment: Synergistic antibacterial activity against Klebsiella pneumoniae 113254 assessed as fractional inhibitory concentration index in presence of minocycline incubated for 18 hrs by broth dilution method; assay type: functional; outline: as §1
Acinetobacter baumannii [3] = experiment: Potentiation of rifampicin-induced antibacterial activity against multidrug-resistant Acinetobacter baumannii AB110193 assessed as fold reduction in rifampicin MIC at 4.1 uM incubated for 18 hrs by broth dilution method; assay type: functional
Outline: (§2)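 CLSI broth microdilution. Overnight cultures were set to 0.5 McFarland in saline, diluted 1:50 in Mueller-Hinton broth to a final 5 × 10^5 CFU/mL, and incubated 18 h at 37 °C against 2-fold antibiotic dilutions. A fixed adjuvant level was present throughout. MIC = lowest concentration with no visible turbidity, confirmed at 590 nm. Potentiation = fold drop in antibiotic MIC versus antibiotic alone.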

Klebsiella pneumoniae [4] = experiment: Potentiation of minocycline-induced antibacterial activity against Klebsiella pneumoniae 113250 assessed as fold reduction in minocycline MIC at 4.1 uM incubated for 18 hrs by broth dilution method; assay type: functional
Outline: (§3)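 Antibiotic MIC determined by CLSI broth microdilution (MHB, 5 × 10^5 CFU/mL, 18 h, 37 °C), once alone and once with a fixed concentration of the adjuvant. Potentiation is the ratio of the antibiotic MIC alone to its MIC in the presence of the adjuvant.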

Escherichia coli [5] = experiment: Synergistic antibacterial activity against Escherichia coli 94474 assessed as fractional inhibitory concentration index in presence of minocycline incubated for 18 hrs by broth dilution method; assay type: functional; outline: as §1
Escherichia coli [6] = experiment: Antimicrobial activity against Escherichia coli ATCC 25922 incubated for 18 hrs by broth dilution method; assay type: functional; details: ATCC 25922, 18 h
Outline: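 CLSI broth microdilution. Overnight cultures were adjusted to 0.5 McFarland in saline, diluted 1:50 in Mueller-Hinton broth, and inoculated at a final 5 × 10^5 CFU/mL. Compounds were tested as 2-fold serial dilutions and incubated 18 h at 37 °C. MIC was the lowest concentration with no visible turbidity, confirmed by absorbance at 590 nm.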

Escherichia coli [7] = experiment: Potentiation of rifampicin-induced antibacterial activity against Escherichia coli ATCC 25922 assessed as fold reduction in rifampicin MIC at 2.0 uM incubated for 18 hrs by broth dilution method; assay type: functional; outline: as §3
Acinetobacter baumannii [8] = experiment: Synergistic antibacterial activity against multidrug-resistant Acinetobacter baumannii AB92247 assessed as fractional inhibitory concentration index in presence of rifampicin incubated for 18 hrs by broth dilution method; assay type: functional
Pseudomonas aeruginosa [9] = experiment: Potentiation of minocycline-induced antimicrobial activity against MDR/XDR Pseudomonas aeruginosa isolate 100036 harboring GyrA Thr83Ile mutant assessed as minocycline MIC50 incubated for 18 hrs by broth microdilution method (reference value: 16 microg/ml); assay type: functional; details: isolate 100036, 18 h
Pseudomonas aeruginosa [10] = experiment: Potentiation of moxifloxacin-induced antibacterial activity against MDR/XDR Pseudomonas aeruginosa isolate 100036 harboring GyrA T83I mutant assessed as fold reduction in moxifloxacin MIC at 7.5 uM incubated for 18 hrs by broth microdilution method; assay type: functional; outline: as §2
Pseudomonas aeruginosa [11] = experiment: Disruption of electrical component of PMF with transmembrane chemical component increment in Pseudomonas aeruginosa PAO1 membrane assessed as increase in tetracycline uptake measured every 1 min for 30 mins by fluorescence based assay; assay type: organism-based; details: Bacterial membrane
Outline: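 P. aeruginosa PAO1 was grown to OD600 0.6, washed and resuspended in 10 mM HEPES pH 7.2, then treated with varying compound concentrations plus […] tetracycline. Fluorescence (ex 405/em 535 nm) was read each minute for 30 min at room temperature. Triplicates, averaged.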

Pseudomonas aeruginosa [12] = experiment: Potentiation of moxifloxacin-induced antibacterial activity against MDR/XDR Pseudomonas aeruginosa isolate PA259-96918 harboring GyrA T83I mutant assessed as fold reduction in moxifloxacin MIC at 7.5 uM incubated for 18 hrs by broth microdilution method; assay type: functional; outline: as §2
Acinetobacter baumannii [13] = experiment: Synergistic antibacterial activity against multidrug-resistant Acinetobacter baumannii 110193 assessed as fractional inhibitory concentration index in presence of rifampicin incubated for 18 hrs by broth dilution method; assay type: functional
Pseudomonas aeruginosa [14] = experiment: Potentiation of rifampicin-induced antimicrobial activity against MDR/XDR Pseudomonas aeruginosa isolate 100036 harboring GyrA Thr83Ile mutant assessed as rifampicin MIC80 incubated for 18 hrs by broth microdilution method (reference value: 16 microg/ml); assay type: functional; details: isolate 100036, 18 h
Pseudomonas aeruginosa [15] = experiment: Potentiation of moxifloxacin-induced antibacterial activity against MDR/XDR Pseudomonas aeruginosa isolate PA264-104354 harboring GyrA T83I mutant assessed as fold reduction in moxifloxacin MIC at 7.5 uM incubated for 18 hrs by broth microdilution method; assay type: functional; outline: as §2
Pseudomonas aeruginosa [16] = experiment: Potentiation of rifampicin-induced antimicrobial activity against MDR/XDR Pseudomonas aeruginosa isolate PA262-101856 harboring GyrA Thr83Ile mutant assessed as rifampicin MIC50 incubated for 18 hrs by broth microdilution method (reference value: 8 microg/ml); assay type: functional; details: isolate PA262-101856, 18 h
Pseudomonas aeruginosa [17] = experiment: Potentiation of minocycline-induced antimicrobial activity against MDR/XDR Pseudomonas aeruginosa isolate 101885 harboring GyrA Thr83Ile mutant assessed as minocycline MIC80 incubated for 18 hrs by broth microdilution method (reference value: 32 microg/ml); assay type: functional; details: isolate 101885, 18 h
Pseudomonas aeruginosa [18] = experiment: Potentiation of minocycline-induced antibacterial activity against MDR/XDR Pseudomonas aeruginosa isolate 91433 devoid of GyrA T83I mutant assessed as fold reduction in minocycline MIC at 7.5 uM incubated for 18 hrs by broth microdilution method; assay type: functional
Acinetobacter baumannii [19] = experiment: Synergistic antibacterial activity against multidrug-resistant Acinetobacter baumannii AB031 assessed as fractional inhibitory concentration index in presence of minocycline incubated for 18 hrs by broth dilution method; assay type: functional
Pseudomonas aeruginosa [20] = experiment: Potentiation of rifampicin-induced antibacterial activity against MDR/XDR Pseudomonas aeruginosa isolate 100036 harboring GyrA T83I mutant assessed as fold reduction in rifampicin MIC at 7.5 uM incubated for 18 hrs by broth microdilution method; assay type: functional; outline: as §2
Pseudomonas aeruginosa [21] = experiment: Potentiation of rifampicin-induced antibacterial activity against MDR/XDR Pseudomonas aeruginosa isolate PA260-97103 harboring GyrA T83I mutant assessed as fold reduction in rifampicin MIC at 9 uM incubated for 18 hrs by broth microdilution method; assay type: functional; outline: as §2
Pseudomonas aeruginosa [22] = experiment: Potentiation of ciprofloxacin-induced antibacterial activity against MDR/XDR Pseudomonas aeruginosa isolate 101243 devoid of GyrA T83I mutant assessed as fold reduction in ciprofloxacin MIC at 9 uM incubated for 18 hrs by broth microdilution method; assay type: functional

## Cl.Cl.Cl.Cl.Cl.NC[C@H]1O[C@H](O[C@H]2[C@H](OCCCCCCCCCCCCN3CCN(c4cc5c(cc4F)c(=O)c(C(=O)O)cn5C4CC4)CC3)[C@@H](O)[C@H](N)C[C@@H]2N)[C@H](N)C[C@@H]1O
Escherichia coli [1]
  fractional inhibitory concentration index (FICI): 0.504
Klebsiella pneumoniae [2]
  fractional inhibitory concentration index (FICI): 0.504
Acinetobacter baumannii [3]
  fold change (FC): 64
Klebsiella pneumoniae [4]
  fold change (FC): 2
Escherichia coli [5]
  fractional inhibitory concentration index (FICI): 0.063 - 0.078
Escherichia coli [6]
  MIC: 8 µg/mL
Escherichia coli [7]
  fold change (FC): 128
Acinetobacter baumannii [8]
  fractional inhibitory concentration index (FICI): 0.039

## COc1c(N2C[C@@H]3CCCN(CCCCCCCCCCCCO[C@@H]4[C@@H](O)[C@H](N)C[C@H](N)[C@H]4O[C@H]4O[C@H](CN)[C@@H](O)C[C@H]4N)[C@@H]3C2)c(F)cc2c(=O)c(C(=O)O)cn(C3CC3)c12.Cl.Cl.Cl.Cl.Cl
Pseudomonas aeruginosa [9]
  MIC50: 0.5 µg/mL
Pseudomonas aeruginosa [10]
  fold change (FC): 16
Pseudomonas aeruginosa [11]
  Activity: Dose-dependent effect
Pseudomonas aeruginosa [12]
  fold change (FC): 16
Acinetobacter baumannii [13]
  fractional inhibitory concentration index (FICI): 0.031 - 0.047
Pseudomonas aeruginosa [14]
  MIC80: 0.13 µg/mL
Pseudomonas aeruginosa [15]
  fold change (FC): 16
Pseudomonas aeruginosa [16]
  MIC50: 0.06 µg/mL
Pseudomonas aeruginosa [17]
  MIC80: 1 µg/mL
Pseudomonas aeruginosa [18]
  fold change (FC): 32
Acinetobacter baumannii [19]
  fractional inhibitory concentration index (FICI): >1
Pseudomonas aeruginosa [20]
  fold change (FC): 256

## Cl.Cl.Cl.Cl.Cl.Cl.NC[C@H]1O[C@H](O[C@H]2[C@H](OCCCCCCCCCCN3CCN(Cc4cccc5ccccc45)CC3)[C@@H](O)[C@H](N)C[C@@H]2N)[C@H](N)C[C@@H]1O
Pseudomonas aeruginosa [21]
  fold change (FC): 64
Pseudomonas aeruginosa [22]
  fold change (FC): 4

From ChEMBL document CHEMBL4354800, “Amphiphilic nebramine-based hybrids Rescue legacy antibiotics from intrinsic resistance in multidrug-resistant Gram-negative bacilli” (Eur J Med Chem, 2019)
